Source: ChEMBL document CHEMBL1128288, “7-Azetidinylquinolones as antibacterial agents. 3. Synthesis, properties and structure-activity relationships of the stereoisomers containing a 7-(3-amino-2-methyl-1-azetidinyl) moiety” (J Med Chem, 1995)
Values after ≈ are worked out from the molar mass of the structure shown.

Key:
Assay type in all cases: functional
Proteus vulgaris = test: In vitro antibacterial activity measured as minimum inhibitory concentration was evaluated on proteus vulgaris ATCC 8427 (Pv).; conditions: Proteus vulgaris, ATCC 8427; read-out: MIC
Method in brief: (§1)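 Serial 2-fold agar dilution in Mueller Hinton medium, run side by side with reference quinolones. Inoculum 10^5 cfu/mL; compound range 0.007–16 µg/mL.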

Escherichia coli [1] = test: In vitro antibacterial activity measured as minimum inhibitory concentration, was evaluated on Escherichia coli ATCC 23559(Ec).; conditions: Escherichia coli, ATCC 23559; read-out: MIC; method in brief: as §1
Staphylococcus aureus [2] = test: In vivo efficacy as ED50 against Staphylococcus aureus HS-93 by oral administration in mice.; conditions: Staphylococcus aureus, po; read-out: ED50
Method in brief: (§2)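 Mice, 4 groups of 10, infected intraperitoneally with slightly more than the LD100 of the organism. A single oral dose was given immediately after infection, with four doses (one per group) chosen from in vitro activity. Survival was scored after one week. ED50 (total dose, mg/kg, protecting 50%) was interpolated among group survival rates.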

Pseudomonas aeruginosa [3] = test: In vitro antibacterial activity measured as minimum inhibitory concentration was evaluated on Pseudomonas aeruginosa ATCC 10145 (Pa).; conditions: Pseudomonas aeruginosa, ATCC 10145; read-out: MIC; method in brief: as §1
Enterococcus faecalis = test: In vitro antibacterial activity measured as minimum inhibitory concentration was evaluated on Streptococcus faecalis ATCC 10541 (Sf).; conditions: Enterococcus faecalis, ATCC 10541; read-out: MIC; method in brief: as §1
Escherichia coli [4] = test: In vivo efficacy as ED50 against Escherichia coli HM-42 by oral administration in mice.; conditions: Escherichia coli, po; read-out: ED50; method in brief: as §2
Pseudomonas aeruginosa [5] = test: In vivo efficacy as ED50 against Pseudomonas aeruginosa HS-116 by oral administration in mice.; conditions: Pseudomonas aeruginosa, po; read-out: ED50; method in brief: as §2
Bacillus subtilis = test: In vitro antibacterial activity measured as minimum inhibitory concentration was evaluated on Bacillus subtilis ATCC 6633(Bs).; conditions: Bacillus subtilis, ATCC 6633; read-out: MIC; method in brief: as §1
Klebsiella pneumoniae = test: In vitro antibacterial activity measured as minimum inhibitory concentration was evaluated on klebsiella pneumoniae ATCC 10031 (Kp).; conditions: Klebsiella pneumoniae, ATCC 10031; read-out: MIC
Method in brief: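 Serial 2-fold agar dilution in Mueller Hinton medium, run side by side with reference quinolones.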

Staphylococcus aureus [6] = test: In vitro antibacterial activity measured as minimum inhibitory concentration was evaluated on Staphylococcus aureus ATCC 25178 (Sa).; conditions: Staphylococcus aureus, ATCC 25178; read-out: MIC; method in brief: as §1
Enterobacter cloacae = test: In vitro antibacterial activity measured as minimum inhibitory concentration, was evaluated on Enterobacter cloacae ATCC 23355 (Ecl).; conditions: Enterobacter cloacae, ATCC 23355; read-out: MIC
[7] = tested on: Staphylococcus epidermidis; test: In vitro antibacterial activity measured as minimum inhibitory concentration was evaluated on Staphylococcus epidermidis ATCC 155-1 (Se).; conditions: Staphylococcus epidermidis, ATCC 155-1; read-out: MIC; method in brief: as §1
Morganella morganii = test: In vitro antibacterial activity measured as minimum inhibitory concentration was evaluated on morganella morganii ATCC 8019 (Mm).; conditions: Morganella morganii, ATCC 8019; read-out: MIC; method in brief: as §1
Bacillus cereus = test: In vitro antibacterial activity measured as minimum inhibitory concentration was evaluated on Bacillus cereus ATCC 11778 (Bc).; conditions: Bacillus cereus, ATCC 11778; read-out: MIC; method in brief: as §1

Compound	MIC (Proteus vulgaris) [µg/mL]	MIC (Escherichia coli [1]) [µg/mL]	ED50 (Staphylococcus aureus [2]) [mg/kg]	MIC (Pseudomonas aeruginosa [3]) [µg/mL]	MIC (Enterococcus faecalis) [µg/mL]	ED50 (Escherichia coli [4]) [mg/kg]	ED50 (Pseudomonas aeruginosa [5]) [mg/kg]	MIC (Bacillus subtilis) [µg/mL]	MIC (Klebsiella pneumoniae) [µg/mL]	MIC (Staphylococcus aureus [6]) [µg/mL]	MIC (Enterobacter cloacae) [µg/mL]	MIC [7] [µg/mL]	MIC (Morganella morganii) [µg/mL]	MIC (Bacillus cereus) [µg/mL]
CC1C(N)CN1c1c(F)cc2c(=O)c(C(=O)O)cn(-c3ccc(F)cc3)c2c1F (centres undefined)	0.5 (≈ 1.24 µM)	0.12 (≈ 0.298 µM)	5.7	2 (≈ 4.96 µM)	2 (≈ 4.96 µM)	2.5	55	–	–	–	–	–	–	–
CC1C(N)CN1c1c(F)cc2c(=O)c(C(=O)O)cn(C3CC3)c2c1Cl (centres undefined)	0.03 (≈ 0.082 µM)	0.015 (≈ 0.041 µM)	9.6	–	0.06 (≈ 0.164 µM)	2.8	38	0.03 (≈ 0.082 µM)	0.015 (≈ 0.041 µM)	0.03 (≈ 0.082 µM)	0.03 (≈ 0.082 µM)	0.03 (≈ 0.082 µM)	0.03 (≈ 0.082 µM)	0.03 (≈ 0.082 µM)
C[C@@H]1[C@@H](N)CN1c1c(F)cc2c(=O)c(C(=O)O)cn(-c3ccc(F)cc3F)c2c1F	0.5 (≈ 1.19 µM)	0.06 (≈ 0.142 µM)	11.2	0.5 (≈ 1.19 µM)	1 (≈ 2.37 µM)	3	98	0.06 (≈ 0.142 µM)	0.06 (≈ 0.142 µM)	0.12 (≈ 0.285 µM)	0.06 (≈ 0.142 µM)	0.12 (≈ 0.285 µM)	0.25 (≈ 0.593 µM)	0.12 (≈ 0.285 µM)
CCn1cc(C(=O)O)c(=O)c2cc(F)c(N3CC(N)C3C)c(F)c21 (centres undefined)	–	0.06 (≈ 0.178 µM)	5.1	1 (≈ 2.96 µM)	1 (≈ 2.96 µM)	4	56	0.06 (≈ 0.178 µM)	–	–	0.06 (≈ 0.178 µM)	–	0.06 (≈ 0.178 µM)	–
CC1C(N)CN1c1cc2c(cc1F)c(=O)c(C(=O)O)cn2C1CC1 (centres undefined)	0.06 (≈ 0.181 µM)	0.015 (≈ 0.0453 µM)	22.3	–	–	3.5	108	0.03 (≈ 0.0905 µM)	0.03 (≈ 0.0905 µM)	–	0.03 (≈ 0.0905 µM)	–	0.03 (≈ 0.0905 µM)	0.06 (≈ 0.181 µM)
CC1C(N)CN1c1c(F)c(N)c2c(=O)c(C(=O)O)cn(C3CC3)c2c1F (centres undefined)	0.06 (≈ 0.165 µM)	0.015 (≈ 0.0412 µM)	8.7	–	0.06 (≈ 0.165 µM)	4.2	102	0.015 (≈ 0.0412 µM)	0.015 (≈ 0.0412 µM)	0.015 (≈ 0.0412 µM)	0.015 (≈ 0.0412 µM)	0.015 (≈ 0.0412 µM)	0.015 (≈ 0.0412 µM)	0.015 (≈ 0.0412 µM)
C[C@@H]1[C@@H](N)CN1c1c(F)cc2c(=O)c(C(=O)O)cn(C3CC3)c2c1Cl	0.25 (≈ 0.683 µM)	0.25 (≈ 0.683 µM)	19.1	4 (≈ 10.9 µM)	0.25 (≈ 0.683 µM)	18.4	147	0.12 (≈ 0.328 µM)	2 (≈ 5.47 µM)	0.5 (≈ 1.37 µM)	0.25 (≈ 0.683 µM)	0.5 (≈ 1.37 µM)	0.25 (≈ 0.683 µM)	0.5 (≈ 1.37 µM)
CC1C(N)CN1c1nc2c(cc1F)c(=O)c(C(=O)O)cn2-c1ccc(F)cc1F (centres undefined)	1 (≈ 2.47 µM)	0.12 (≈ 0.297 µM)	8.9	1 (≈ 2.47 µM)	1 (≈ 2.47 µM)	3.3	140	0.06 (≈ 0.148 µM)	0.06 (≈ 0.148 µM)	–	–	–	–	–
CC1C(N)CN1c1cc2c(cc1F)c(=O)c(C(=O)O)cn2-c1ccc(F)cc1F (centres undefined)	0.5 (≈ 1.24 µM)	0.06 (≈ 0.149 µM)	8.1	2 (≈ 4.96 µM)	1 (≈ 2.48 µM)	6	78	0.03 (≈ 0.0744 µM)	–	–	–	–	–	–
CC1C(N)CN1c1nc2c(cc1F)c(=O)c(C(=O)O)cn2C1CC1 (centres undefined)	0.06 (≈ 0.181 µM)	0.03 (≈ 0.0903 µM)	13.8	0.5 (≈ 1.5 µM)	–	3.5	95	0.03 (≈ 0.0903 µM)	0.03 (≈ 0.0903 µM)	–	0.03 (≈ 0.0903 µM)	–	0.03 (≈ 0.0903 µM)	0.06 (≈ 0.181 µM)
CC1COc2c(N3CC(C)(N)C3)c(F)cc3c(=O)c(C(=O)O)cn1c23 (single isomer, unassigned)	8 (≈ 23 µM)	8 (≈ 23 µM)	–	32 (≈ 92.1 µM)	4 (≈ 11.5 µM)	–	–	2 (≈ 5.76 µM)	8 (≈ 23 µM)	4 (≈ 11.5 µM)	4 (≈ 11.5 µM)	4 (≈ 11.5 µM)	8 (≈ 23 µM)	4 (≈ 11.5 µM)
